Data from ChEMBL document CHEMBL4038317, “Discovery of a Benzamide Derivative That Protects Pancreatic β-Cells against Endoplasmic Reticulum Stress” (J Med Chem, 2017).
pEC50: −log10 of the molar value. Activity calls are given as the source filed them. The calls are words filed in the database; no cut-off is given here.

Experiments:
INS1 [1] = assay: Cytoprotective activity in rat INS-1 cells assessed as protection against tunicamycin-induced ER stress-mediated reduction in cell viability after 3 days by CellTiter-Glo assay relative tunicamycin; format: functional; conditions: INS1, 72 h
Outline: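 INS-1 cells, 3×10^3 per well, were co-treated with tunicamycin 0.1 μg/mL and compound for 72 h. Viability was read as intracellular ATP by luminescence and expressed as fold of no-tunicamycin cells. EC50 and maximum activity were taken as the increase in viability versus tunicamycin alone. Triplicate wells, three independent experiments.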

INS1 [2] = assay: Cytoprotective activity in rat INS-1 cells assessed as protection against tunicamycin-induced ER stress-mediated reduction in cell viability after 3 days by CellTiter-Glo assay; conditions: INS1, 72 h
[3] = biological target: T1, Cyclic AMP-dependent transcription factor ATF-6 alpha (Rattus norvegicus) (UniProt G3V909); assay: Inhibition of tunicamycin ER stress-induced ATF6 activation in rat INS-1 cells assessed as suppression of increase in […] mRNA levels up to 10 uM after 8 hrs by qRT-PCR analysis; format: cell-based
T1 sequence (whole entry): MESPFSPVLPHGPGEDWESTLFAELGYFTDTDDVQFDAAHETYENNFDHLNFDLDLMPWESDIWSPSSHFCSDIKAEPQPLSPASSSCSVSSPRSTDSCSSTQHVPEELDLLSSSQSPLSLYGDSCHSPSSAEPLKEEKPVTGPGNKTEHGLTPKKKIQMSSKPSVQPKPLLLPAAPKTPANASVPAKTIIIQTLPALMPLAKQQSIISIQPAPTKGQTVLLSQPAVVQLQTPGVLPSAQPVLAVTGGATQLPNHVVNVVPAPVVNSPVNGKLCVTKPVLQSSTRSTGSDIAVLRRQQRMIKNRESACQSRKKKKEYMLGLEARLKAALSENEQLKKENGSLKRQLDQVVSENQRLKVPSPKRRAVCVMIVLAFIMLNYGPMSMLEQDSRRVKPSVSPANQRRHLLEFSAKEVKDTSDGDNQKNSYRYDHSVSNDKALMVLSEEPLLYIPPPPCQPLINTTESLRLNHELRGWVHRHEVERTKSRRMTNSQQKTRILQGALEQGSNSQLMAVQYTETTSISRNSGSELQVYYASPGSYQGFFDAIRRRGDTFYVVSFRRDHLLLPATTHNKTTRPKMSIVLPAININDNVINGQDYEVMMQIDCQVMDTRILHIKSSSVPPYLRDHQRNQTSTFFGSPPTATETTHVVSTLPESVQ
Outline: (§1)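 INS-1 cells, 4×10^5 per well, were exposed to tunicamycin 0.1 μg/mL with compound or DMSO for 8 h. qRT-PCR for ATF4, CHOP, Bip, GRP94, or spliced XBP1 using splicing-specific primers. Values were normalized to cyclophilin A by ΔΔCt and given as fold over untreated control. Triplicate wells, 3 independent experiments.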

[4] = biological target: T2, Eukaryotic translation initiation factor 2-alpha kinase 3 (Rattus norvegicus) (UniProt Q9Z1Z1); assay: Inhibition of tunicamycin ER stress-induced PERK activation in rat INS-1 cells assessed as suppression of tunicamycin-induced increase in ATF4 protein levels up to 10 uM after 8 hrs by Western blot analysis; format: cell-based
T2 sequence (whole entry): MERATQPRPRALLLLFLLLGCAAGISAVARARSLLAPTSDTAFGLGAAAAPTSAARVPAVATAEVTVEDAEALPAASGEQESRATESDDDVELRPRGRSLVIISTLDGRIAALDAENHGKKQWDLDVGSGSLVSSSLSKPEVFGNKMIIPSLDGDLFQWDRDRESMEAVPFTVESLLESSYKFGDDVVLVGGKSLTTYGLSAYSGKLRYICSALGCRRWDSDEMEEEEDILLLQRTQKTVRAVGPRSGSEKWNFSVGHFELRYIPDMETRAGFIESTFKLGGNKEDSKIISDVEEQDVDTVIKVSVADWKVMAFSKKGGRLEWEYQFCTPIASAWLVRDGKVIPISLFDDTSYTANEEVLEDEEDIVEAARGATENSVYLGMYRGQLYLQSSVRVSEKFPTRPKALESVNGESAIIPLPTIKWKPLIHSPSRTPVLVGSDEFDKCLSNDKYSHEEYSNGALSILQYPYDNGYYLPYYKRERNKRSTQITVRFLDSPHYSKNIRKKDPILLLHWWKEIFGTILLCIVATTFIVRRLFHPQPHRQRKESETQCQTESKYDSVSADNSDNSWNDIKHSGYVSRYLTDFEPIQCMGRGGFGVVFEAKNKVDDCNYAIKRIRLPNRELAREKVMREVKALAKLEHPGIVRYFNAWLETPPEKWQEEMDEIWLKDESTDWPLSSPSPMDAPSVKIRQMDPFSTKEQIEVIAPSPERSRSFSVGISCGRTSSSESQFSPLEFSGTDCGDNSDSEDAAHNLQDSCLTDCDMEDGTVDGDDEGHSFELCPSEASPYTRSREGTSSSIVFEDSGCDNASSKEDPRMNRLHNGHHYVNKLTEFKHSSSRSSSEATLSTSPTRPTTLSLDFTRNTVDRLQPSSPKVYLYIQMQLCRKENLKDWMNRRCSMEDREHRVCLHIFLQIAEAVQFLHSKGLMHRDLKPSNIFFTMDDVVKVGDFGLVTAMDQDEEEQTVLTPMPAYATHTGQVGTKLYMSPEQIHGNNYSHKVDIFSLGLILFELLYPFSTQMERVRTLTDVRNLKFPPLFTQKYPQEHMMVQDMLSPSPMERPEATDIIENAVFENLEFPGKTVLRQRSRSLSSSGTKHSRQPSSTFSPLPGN
Outline: (§2)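 INS-1 cells were exposed to tunicamycin 0.1 μg/mL with compound or DMSO for 8 h. Lysates were immunoblotted for ATF4 and CHOP (1:1000). Bands were quantified by densitometry and normalized to α-tubulin; 3 independent experiments.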

[5] = biological target: T2, Eukaryotic translation initiation factor 2-alpha kinase 3 (Rattus norvegicus); assay: Inhibition of tunicamycin ER stress-induced PERK activation in rat INS-1 cells assessed as suppression of tunicamycin-induced increase in CHOP protein levels up to 10 uM after 8 hrs by Western blot analysis; format: cell-based; outline: as §2
[6] = biological target: T1, Cyclic AMP-dependent transcription factor ATF-6 alpha (Rattus norvegicus); assay: Inhibition of tunicamycin ER stress-induced ATF6 activation in rat INS-1 cells assessed as suppression of increase in Bip mRNA levels up to 10 uM after 8 hrs by qRT-PCR analysis; format: cell-based; outline: as §1

Compound	Emax (INS1 [1])	pEC50 (INS1 [2])	other results
COc1ccccc1CCNC(=O)c1ccc2c(c1)OCCO2	29%	< 4.52	
O=C(NCCc1ccccc1)c1ccc(CN2CCCCC2)cc1	87%	4.68	
O=C(NCc1ccc(Cl)c(Cl)c1)c1ccc2c(c1)OCCO2	68%	5.44	
Cc1ccccc1C(=O)NCCc1ccccc1	6%		
O=C(NCc1cccc(Cl)c1)c1ccc(CN2CCCCC2)cc1	80%	5.66	
O=C(NCCc1ccccc1)c1ccc(F)c(F)c1F	23%	5.00	
O=C(NCc1ccc(Cl)cc1)c1ccccc1CN1CCCCC1	73%	5.16	
O=C(NCCc1ccc(F)cc1)c1ccc2c(c1)OCCO2	50%	4.68	
Cc1ccc(C(=O)NCCc2ccccc2)cc1	25%	4.70	
Nc1cccc(C(=O)NCCc2ccccc2)c1	< 0%		
COc1cccc(CNC(=O)c2cccc(CN3CCCCC3)c2)c1	92%	6.02	
O=C(NCc1ccc(Cl)c(Cl)c1)c1ccc(CN2CCCCC2)cc1	78%	5.74	
CC(C)Sc1ccccc1C(=O)NCCc1ccccc1	30%	< 4.52	
O=C(NCc1ccc(Cl)cc1)c1cccc(CN2CCCCC2)c1	93%	6.62	
O=C(NCCc1ccc(Cl)cc1)c1ccc2c(c1)OCCO2	51%	4.82	
COc1ccc(CNC(=O)c2cccc(CN3CCCCC3)c2)cc1	93%	5.95	
O=C(NCCc1ccccc1)c1ccc(CN2CCCC2)cc1	31%	4.96	
O=C(NCc1ccc(Cl)cc1)c1ccc2c(c1)OCCO2	69%	5.55	
O=C(NCc1ccccc1Br)c1ccc2c(c1)OCCO2	38%	4.60	
O=C(NCCc1ccccc1)c1cccc(F)c1	< 0%		
O=C(NCc1ccccc1Cl)c1cccc(CN2CCCCC2)c1	93%	5.69	
O=C(NCCc1ccc(Cl)cc1)c1ccc(CN2CCCCC2)cc1	82%	4.68	
O=C(NCCc1ccc(Cl)c(Cl)c1)c1ccc(CN2CCCCC2)cc1	71%	4.62	

Compound	Emax (INS1 [1])	pEC50 (INS1 [2])	other results
COc1ccc(CCNC(=O)c2ccc3c(c2)OCCO3)cc1	26%	< 4.52	
O=C(NCc1cccc(Br)c1)c1ccc2c(c1)OCCO2	69%	5.26	
CS(=O)(=O)Nc1cccc(C(=O)NCCc2ccccc2)c1	24%	4.60	
C#CCOc1ccc(C(=O)NCCc2ccccc2)cc1	54%	< 4.52	
COc1ccc(C(=O)NCCc2cccc(Cl)c2)cc1OC	46%	4.62	
COc1ccc(CCNC(=O)c2ccc3c(c2)OCCO3)cc1OC	5%	< 4.52	inhibition [3]: inactive; inhibition [4]: inactive; inhibition [5]: inactive; inhibition [6]: inactive
O=C(NCCc1ccccc1)c1ccc(Cl)c(Cl)c1	42%	4.77	
O=C(NCc1cccc(Cl)c1)c1ccc2c(c1)OCCO2	57%	5.02	
O=C(NCc1ccc(Cl)cc1)c1ccc(CN2CCCCC2)cc1	77%	5.02	
COc1ccc(C(=O)NCCc2ccccc2)cc1C	56%	4.82	
O=C(NCCc1cccc(Cl)c1)c1ccc2c(c1)OCCO2	42%	4.68	
O=C(NCc1ccccc1Cl)c1ccc(CN2CCCCC2)cc1	87%	4.89	
O=C(NCc1cccc(Br)c1)c1ccc(CN2CCCCC2)cc1	81%	5.31	
O=C(NCc1ccccc1)c1cccc(CN2CCCCC2)c1	95%	6.46	
O=C(NCCc1ccccc1)c1cc(F)c(F)c(F)c1F	< 0%		
O=C(NCCc1cccc(Cl)c1)c1ccc2c(c1)OCO2	41%	4.60	
CN(C)S(=O)(=O)c1ccc(C(=O)NCCc2ccccc2)cc1	37%	4.72	
O=C(NCCc1ccccc1)c1cccc([N+](=O)[O-])c1	< 0%		
CCOc1cccc(C(=O)NCCc2ccccc2)c1	49%	4.59	
O=C(NCc1cccc(C(F)(F)F)c1)c1cccc(CN2CCCCC2)c1	91%	6.60	
O=C(NCc1ccccc1Cl)c1ccc2c(c1)OCCO2	43%	4.60	
O=C(NCc1cccc(Cl)c1)c1cccc(CN2CCCCC2)c1	90%	6.39	
O=C(NCCc1ccccc1)c1ccc2c(c1)OCCO2	47%	4.72	
